# In ChEMBL document CHEMBL3769384, “Discovery of Tetrahydropyrazolopyridine as Sphingosine 1-Phosphate Receptor 3 (S1P3)-Sparing S1P1 Agonists Active at Low Oral Doses” (J Med Chem, 2016):
# The source made the active and inactive calls. The rule behind the calls is not given here.
# Assays:
# [1] = Clearance in CD rat at 1 mg/kg, iv after 24 hrs by LC-MS/MS analysis; format: ADME, organism-based; details: in vivo
# Procedure, shortened: (§1)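 Male animals (CD rat and Beagle dog, n=3; CD1 mouse, n=5) given a 1 h i.v. infusion at 1 mg/kg. Vehicle: DMSO:10% Kleptose HPB in saline (2%:98% v/v), 0.2 mg/mL. Serial blood sampled up to 24 h and assayed by LC-MS/MS. Values from non-compartmental analysis, mean ± SD.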
# [2] = Oral bioavailability in CD1 mouse at 3 mg/kg after 24 hrs by LC-MS/MS analysis; format: ADME, organism-based; details: in vivo
# Procedure, shortened: (§2)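 Oral dose as a suspension in 1% methylcellulose: CD rat 3 mg/kg (2 rats, crossover after i.v.), Beagle dog 2 mg/kg (fasted, crossover after i.v.), CD1 mouse 3 mg/kg by gavage (n=4). Blood sampled up to 24 h and assayed by LC-MS/MS. Bioavailability was referenced to the 1 h i.v. infusion at 1 mg/kg, by non-compartmental analysis.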
# [3] = Half life in CD rat at 1 mg/kg, iv after 24 hrs by LC-MS/MS analysis; format: ADME, organism-based; details: in vivo; procedure, shortened: as §1
# [4] = Half life in CD1 mouse at 1 mg/kg, iv after 24 hrs by LC-MS/MS analysis; format: ADME, organism-based; details: in vivo; procedure, shortened: as §1
# [5] = Volume of distribution at steady state in CD rat at 1 mg/kg, iv after 24 hrs by LC-MS/MS analysis; format: ADME, organism-based; details: in vivo, read-out: Vdss; procedure, shortened: as §1
# [6] = Solubility of compound in simulated gastric fluid at pH 1.6 after 24 hrs; format: ADME
# [7] = Solubility of compound in FeSSIF at pH 6.5 after 24 hrs; format: physicochemical
# [8] = Clearance in CD1 mouse at 1 mg/kg, iv after 24 hrs by LC-MS/MS analysis; format: ADME, organism-based; details: in vivo; procedure, shortened: as §1
# [9] = Volume of distribution at steady state in CD1 mouse at 1 mg/kg, iv after 24 hrs by LC-MS/MS analysis; format: ADME, organism-based; details: in vivo, read-out: Vdss
# Procedure, shortened: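 Male CD1 mice with a jugular vein cannula got a 1 h IV infusion at 1 mg/kg, dosed at 0.2 mg/mL in DMSO:10% w/v Kleptose HPB in saline (2%:98% v/v). Serial tail-vein blood (ca. 25 µL) was taken up to 24 h and assayed against calibration standards in control blood. Non-compartmental analysis was used; n=5, mean ± SD.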
# [10] = Solubility of compound in FaSSIF at pH 6.5 after 24 hrs; format: physicochemical
# [11] = Oral bioavailability in CD rat at 3 mg/kg after 24 hrs by LC-MS/MS analysis; format: ADME, organism-based; details: in vivo; procedure, shortened: as §2
# [12] = Half life in beagle dog at 1 mg/kg, iv after 24 hrs by LC-MS/MS analysis; format: ADME, organism-based, Canis lupus familiaris; details: in vivo; procedure, shortened: as §1
# [13] = Oral bioavailability in beagle dog at 2 mg/kg 24 hrs by LC-MS/MS analysis; format: ADME, organism-based, Canis lupus familiaris; details: in vivo; procedure, shortened: as §2
# [14] = Volume of distribution at steady state in beagle dog at 1 mg/kg, iv after 24 hrs by LC-MS/MS analysis; format: ADME, organism-based, Canis lupus familiaris; details: in vivo, read-out: Vdss
# Procedure, shortened: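 Three fasted male Beagle dogs got a 1 h IV infusion at 1 mg/kg, dosed at 0.2 mg/mL in DMSO:10% w/v Kleptose HPB in saline (2%:98% v/v). Blood went into K-EDTA tubes predose to 24 h, from a cephalic cannula to 2 h and by jugular venepuncture after. Analysis was LC-MS/MS (LLQ 1 ng/mL) with non-compartmental parameters; mean n=3 ± SD.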
# [15] = Clearance in beagle dog at 1 mg/kg, iv after 24 hrs by LC-MS/MS analysis; format: ADME, organism-based, Canis lupus familiaris; details: in vivo; procedure, shortened: as §1
# [16] = target: T1, Sphingosine 1-phosphate receptor 4 (Homo sapiens) (UniProt O95977); test: Agonist activity at human S1P4 receptor expressed in CHO-K1 cells by aequorin calcium accumulation assay; format: functional, cell-based
# T1 sequence (whole entry): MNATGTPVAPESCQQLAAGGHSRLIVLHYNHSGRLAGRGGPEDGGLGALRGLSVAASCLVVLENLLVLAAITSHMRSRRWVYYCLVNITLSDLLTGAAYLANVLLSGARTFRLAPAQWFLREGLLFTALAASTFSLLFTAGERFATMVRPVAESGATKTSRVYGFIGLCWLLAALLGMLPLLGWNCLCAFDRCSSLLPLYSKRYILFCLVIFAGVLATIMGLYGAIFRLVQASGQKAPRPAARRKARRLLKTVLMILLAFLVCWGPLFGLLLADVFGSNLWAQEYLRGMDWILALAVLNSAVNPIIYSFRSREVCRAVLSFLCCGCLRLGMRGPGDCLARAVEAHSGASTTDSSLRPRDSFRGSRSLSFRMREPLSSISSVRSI
# Procedure, shortened: (§3)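 CHO-K1 aequorin lines revived in DMEM F12 with 10% charcoal-stripped FBS, recovered 30 min at 37°C, then loaded 18-24 h at room temperature in the dark with 5 µM coelenterazine at 2.5x10^6 cells/mL. Cells were added at 1x10^5/well to compound, and flash luminescence was recorded immediately.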
# [17] = target: Sphingosine 1-phosphate receptor 2 (Homo sapiens, UniProt O95136); test: Agonist activity at human S1P2 receptor expressed in Saccharomyces cerevisiae after 24 hrs by reporter gene assay
# Procedure, shortened: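 S. cerevisiae with integrated S1P2 under the GPD promoter, seeded at 0.02 OD600 in histidine-free minimal medium with 5 mM 3-aminotriazole and 100 µM fluorescein-di-(β-D-glucopyranoside). Agonist-driven growth was read as fluorescein fluorescence (ex 485/em 535 nm) after 24 h at 30°C.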
# [18] = target: Sphingosine 1-phosphate receptor 5 (Homo sapiens, UniProt Q9H228); test: Agonist activity at human S1P5 receptor expressed in CHO-K1 cells by aequorin calcium accumulation assay; format: functional, cell-based; procedure, shortened: as §3
# [19] = target: T2, Sphingosine 1-phosphate receptor 1 (Homo sapiens, UniProt P21453); test: Agonist activity at human S1P1 receptor expressed in CHO-K1 EDG1 cells by beta-arrestin recruitment assay; format: cell-based
# Procedure, shortened: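 CHO-K1 cells stably expressing beta-arrestin 2 and S1P1 fused to complementing beta-galactosidase fragments; grown to 80% confluency, harvested enzyme-free, resuspended in HEPES/BSA assay buffer pH 7.4. Cells at 1x10^4/well added to compound in DMSO, 90 min at 37°C/5% CO2, then 15 min at room temperature; chemiluminescent detection mix 60 min at room temperature, luminescence read.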
# [20] = target: T2, Sphingosine 1-phosphate receptor 1; test: Agonist activity at human S1P1 receptor by receptor internalisation assay
# [21] = test system: Rattus norvegicus; test: Lymphopenia activity in Lewis rat at 1 mg/kg, po measured after 2 to 4 hrs; format: functional, organism-based
# [22] = test system: Rattus norvegicus; test: Lymphopenia activity in Lewis rat at 0.3 mg/kg, po measured after 24 hrs; format: functional, organism-based
# Procedure, shortened: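 Male Lewis rats (300-350 g) bled by venepuncture the day before dosing. Compound given orally at 0.1-3 mg/kg, or vehicle (1% methylcellulose, 4 mL/kg). Blood taken 0.25-54 h post-dose and lymphocytes counted on an automatic haematology analyser.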
# [23] = test system: Rattus norvegicus; test: Lymphopenia activity in Lewis rat at 1 mg/kg, po measured after 24 hrs; format: functional, organism-based
# T2 sequence (P21453 whole entry, the tested form may be a part): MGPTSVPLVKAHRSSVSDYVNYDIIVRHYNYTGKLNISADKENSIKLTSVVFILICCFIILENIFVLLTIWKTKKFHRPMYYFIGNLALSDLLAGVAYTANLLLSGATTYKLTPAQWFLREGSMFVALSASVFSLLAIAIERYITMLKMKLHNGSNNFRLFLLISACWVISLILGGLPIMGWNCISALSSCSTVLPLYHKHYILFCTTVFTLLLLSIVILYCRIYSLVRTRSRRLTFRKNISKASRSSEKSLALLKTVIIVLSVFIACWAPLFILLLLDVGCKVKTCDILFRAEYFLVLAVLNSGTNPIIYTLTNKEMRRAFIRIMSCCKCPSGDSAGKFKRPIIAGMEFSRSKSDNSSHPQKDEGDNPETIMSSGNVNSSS
# Sphingosine 1-phosphate receptor 5, sequence (Q9H228 whole entry): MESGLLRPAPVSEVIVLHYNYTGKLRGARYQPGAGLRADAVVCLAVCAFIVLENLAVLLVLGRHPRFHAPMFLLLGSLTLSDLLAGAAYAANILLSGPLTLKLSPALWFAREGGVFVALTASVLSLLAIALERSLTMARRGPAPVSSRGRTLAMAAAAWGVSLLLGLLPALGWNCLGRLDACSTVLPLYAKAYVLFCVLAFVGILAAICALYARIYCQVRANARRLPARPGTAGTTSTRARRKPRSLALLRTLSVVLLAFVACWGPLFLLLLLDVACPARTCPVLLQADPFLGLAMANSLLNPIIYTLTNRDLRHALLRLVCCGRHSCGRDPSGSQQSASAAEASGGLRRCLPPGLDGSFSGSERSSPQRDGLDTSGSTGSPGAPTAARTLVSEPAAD
# Sphingosine 1-phosphate receptor 2, sequence (O95136 whole entry): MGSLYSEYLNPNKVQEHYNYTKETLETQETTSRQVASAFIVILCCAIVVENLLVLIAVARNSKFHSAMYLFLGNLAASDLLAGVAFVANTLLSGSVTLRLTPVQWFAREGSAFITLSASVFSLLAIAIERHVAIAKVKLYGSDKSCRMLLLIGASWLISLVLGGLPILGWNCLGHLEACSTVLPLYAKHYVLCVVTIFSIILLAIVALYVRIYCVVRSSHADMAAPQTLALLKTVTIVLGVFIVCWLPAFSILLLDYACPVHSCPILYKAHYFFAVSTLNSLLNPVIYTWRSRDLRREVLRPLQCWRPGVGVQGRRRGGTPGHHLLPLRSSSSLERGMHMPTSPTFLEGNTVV
structure (smiles),measurement,setting,value
Cc1c2c(nn1-c1nnc(-c3ccc(OC(C)C)c(Cl)c3)s1)CCN(CCC(=O)O)C2.O=C(O)C(F)(F)F,clearance,[1],24 mL/min/kg
same,bioavailability,[2],79%
same,half-life,[3],264 min
same,half-life,[4],228 min
same,Vd,[5],3.7 L/kg
same,solubility at 24 h,[6],37 µg/mL
same,solubility at 24 h,[7],4 µg/mL
same,clearance,[8],16 mL/min/kg
same,Vd,[9],3.3 L/kg
same,solubility at 24 h,[10],3 µg/mL
same,bioavailability,[11],48%
Cc1c2c(nn1-c1nnc(-c3ccc(OC(C)C)c(Cl)c3)s1)CCN(CCC(=O)O)C2.Cl,half-life,[12],390 min
same,bioavailability,[13],44%
same,solubility at 24 h,[6],7 µg/mL
same,Vd,[14],5.3 L/kg
same,clearance,[15],33 mL/min/kg
same,solubility at 24 h,[7],46 µg/mL
same,solubility at 24 h,[10],16 µg/mL
Cc1c2c(nn1-c1nnc(-c3ccc(OC(C)C)c(Cl)c3)s1)CCN(CCC(=O)O)C2,Emax,[16],7%
same,Emax,[17],0%
same,Emax,[18],63%
same,Emax,[19],83%
same,Emax,[20],109%
same,Activity,[21],Active
same,Activity,[22],Active
same,Activity,[23],Active
